From ChEMBL document CHEMBL5678798 (Clin Cancer Res, 2009)
Active and inactive are the calls of the source. No cut-off for these calls is given here.

Experiments:
[1] = target: SRSF protein kinase 1 (Homo sapiens) (UniProt Q96SB4); assay: Inhibition of N-terminal GST-tagged recombinant human SRPK1 expressed in Escherichia coli at 0.3 uM by filter binding assay relative to control
How it was run: (§1)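 Outsourced single-concentration screen in a commercial panel of 233 protein kinases, run as radiometric filter-binding activity assays. Test agent was tested at 0.3 or 3 µmol/L, as given in each line, from a 10 mmol/L DMSO stock. Activity is expressed as percent inhibition relative to control.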

[2] = target: Aurora kinase A (Homo sapiens, UniProt O14965); assay: Inhibition of Aurora A (unknown origin)
Chain of Aurora kinase A (O14965 whole entry): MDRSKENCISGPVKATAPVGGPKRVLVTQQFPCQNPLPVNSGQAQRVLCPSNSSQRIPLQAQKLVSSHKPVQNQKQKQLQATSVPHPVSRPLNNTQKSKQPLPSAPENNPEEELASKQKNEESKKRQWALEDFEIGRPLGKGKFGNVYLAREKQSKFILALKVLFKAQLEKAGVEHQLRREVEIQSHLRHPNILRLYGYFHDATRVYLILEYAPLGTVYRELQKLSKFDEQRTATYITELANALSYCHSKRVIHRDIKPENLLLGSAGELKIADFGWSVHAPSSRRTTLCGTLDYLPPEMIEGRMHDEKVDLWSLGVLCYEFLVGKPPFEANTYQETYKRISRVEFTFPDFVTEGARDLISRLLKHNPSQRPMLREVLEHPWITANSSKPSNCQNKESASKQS
How it was run: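 In-house kinase panel assay with conditions developed and optimized for this kinase. Aurora A was assayed in the presence of its accessory protein TPX2. IC50 was determined.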

[3] = target: FKBP12A/mTOR (Homo sapiens) (UniProt P62942+P42345); assay: Inhibition of human mTOR/FKBP12 at 3 uM by filter binding assay relative to control; assay type: protein-complex assay
Chain of FKBP12A/mTOR (Homo sapiens) (P62942 2-108 limits assumed, other chains not shown): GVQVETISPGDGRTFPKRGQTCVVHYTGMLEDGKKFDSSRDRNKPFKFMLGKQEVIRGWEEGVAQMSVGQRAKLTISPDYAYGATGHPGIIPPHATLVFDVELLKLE

[4] = Inhibition of p70S6K (unknown origin); set-up: species or system Homo sapiens
[5] = target: Insulin-like growth factor 1 receptor (Homo sapiens, UniProt P08069); assay: Inhibition of N-terminal 6His-tagged recombinant human IGF-1R (959 to end residues) expressed in baculovirus infected Sf21 cells by filter binding assay
[6] = target: Serine/threonine-protein kinase pim-1 (Homo sapiens) (UniProt P11309); assay: Inhibition of N-terminal GST-tagged recombinant human full-length Pim-1 expressed in Escherichia coli cells at 0.3 uM by filter binding assay relative to control; how it was run: as §1
[7] = test system: NCI-H929; assay: Induction of cell cycle arrest in human NCI-H929 cells assessed as decrease in cells accumulation at S phase at 0.03 to 10 uM incubated for 24 to 48 hrs by propidium iodide staining based flow cytometric analysis; assay type: functional; conditions: dose 0.03-10 µM, time lower 24.0 hrs, time upper […]
How it was run: (§2)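 COLO 205, MCF-7 or NCI-H929 cells seeded in 96-well plates overnight at 37°C, then exposed to DMSO or increasing compound concentrations for 24 or 48 h. Fixed and stained with propidium iodide (Vindelov method), then analysed by flow cytometry for sub-G1, G1, S and G2-M fractions. Experiment repeated twice.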

[8] = target: 3-phosphoinositide-dependent protein kinase 1 (PDPK1) (Homo sapiens) (UniProt O15530); assay: Inhibition of N-terminal His6-tagged recombinant human PDK1 (52 to end residues) expressed in baculovirus infected Sf21 cells at 0.3 uM by filter binding assay relative to control
Chain of 3-phosphoinositide-dependent protein kinase 1 (PDPK1) (Homo sapiens) (O15530 whole entry, looked up): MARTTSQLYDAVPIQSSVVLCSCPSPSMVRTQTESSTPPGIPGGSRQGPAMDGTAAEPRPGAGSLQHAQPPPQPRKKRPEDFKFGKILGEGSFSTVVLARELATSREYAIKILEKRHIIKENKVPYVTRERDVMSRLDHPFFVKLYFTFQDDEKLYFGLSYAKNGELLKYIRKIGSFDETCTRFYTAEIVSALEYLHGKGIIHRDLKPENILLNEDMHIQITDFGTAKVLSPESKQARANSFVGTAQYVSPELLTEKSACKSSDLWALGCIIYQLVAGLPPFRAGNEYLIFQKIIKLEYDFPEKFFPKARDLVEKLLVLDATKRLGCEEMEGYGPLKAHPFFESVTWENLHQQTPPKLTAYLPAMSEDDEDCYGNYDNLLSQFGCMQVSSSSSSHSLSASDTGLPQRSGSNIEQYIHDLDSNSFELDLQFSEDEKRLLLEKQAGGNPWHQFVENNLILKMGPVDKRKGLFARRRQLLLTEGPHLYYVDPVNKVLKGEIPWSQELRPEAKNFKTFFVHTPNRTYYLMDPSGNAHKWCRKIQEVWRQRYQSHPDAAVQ

[9] = target: Serine/threonine-protein kinase PAK 6 (Homo sapiens) (UniProt Q9NQU5); assay: Inhibition of N-terminal His6-tagged recombinant human PAK6 (382 to end residues) expressed in Sf21 cells at 3 uM by filter binding assay relative to control
Chain of Serine/threonine-protein kinase PAK 6 (Homo sapiens) (Q9NQU5 whole entry, looked up): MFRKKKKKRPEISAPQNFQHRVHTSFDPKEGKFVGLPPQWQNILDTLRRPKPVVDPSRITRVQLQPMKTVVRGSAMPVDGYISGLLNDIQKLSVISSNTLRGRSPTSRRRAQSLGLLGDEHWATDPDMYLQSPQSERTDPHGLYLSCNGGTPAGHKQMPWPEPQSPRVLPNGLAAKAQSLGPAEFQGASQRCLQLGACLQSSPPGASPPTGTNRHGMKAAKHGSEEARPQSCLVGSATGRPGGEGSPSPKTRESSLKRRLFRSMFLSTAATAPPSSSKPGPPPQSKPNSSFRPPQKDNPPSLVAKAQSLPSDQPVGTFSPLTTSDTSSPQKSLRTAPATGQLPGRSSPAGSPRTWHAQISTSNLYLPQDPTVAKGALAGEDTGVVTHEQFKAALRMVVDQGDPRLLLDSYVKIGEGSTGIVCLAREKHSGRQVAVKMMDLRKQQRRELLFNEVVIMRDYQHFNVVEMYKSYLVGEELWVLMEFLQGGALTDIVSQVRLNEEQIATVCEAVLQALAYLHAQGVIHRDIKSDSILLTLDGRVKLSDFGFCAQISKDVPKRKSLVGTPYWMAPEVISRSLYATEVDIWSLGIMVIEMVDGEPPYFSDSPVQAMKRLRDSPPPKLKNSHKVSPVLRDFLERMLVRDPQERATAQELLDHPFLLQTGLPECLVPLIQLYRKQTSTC

[10] = target: Serine/threonine-protein kinase B-raf (Homo sapiens, UniProt P15056, V600E); assay: Inhibition of B-Raf V600E mutant (unknown origin)
Chain of Serine/threonine-protein kinase B-raf (P15056 2-766 V600E limits assumed): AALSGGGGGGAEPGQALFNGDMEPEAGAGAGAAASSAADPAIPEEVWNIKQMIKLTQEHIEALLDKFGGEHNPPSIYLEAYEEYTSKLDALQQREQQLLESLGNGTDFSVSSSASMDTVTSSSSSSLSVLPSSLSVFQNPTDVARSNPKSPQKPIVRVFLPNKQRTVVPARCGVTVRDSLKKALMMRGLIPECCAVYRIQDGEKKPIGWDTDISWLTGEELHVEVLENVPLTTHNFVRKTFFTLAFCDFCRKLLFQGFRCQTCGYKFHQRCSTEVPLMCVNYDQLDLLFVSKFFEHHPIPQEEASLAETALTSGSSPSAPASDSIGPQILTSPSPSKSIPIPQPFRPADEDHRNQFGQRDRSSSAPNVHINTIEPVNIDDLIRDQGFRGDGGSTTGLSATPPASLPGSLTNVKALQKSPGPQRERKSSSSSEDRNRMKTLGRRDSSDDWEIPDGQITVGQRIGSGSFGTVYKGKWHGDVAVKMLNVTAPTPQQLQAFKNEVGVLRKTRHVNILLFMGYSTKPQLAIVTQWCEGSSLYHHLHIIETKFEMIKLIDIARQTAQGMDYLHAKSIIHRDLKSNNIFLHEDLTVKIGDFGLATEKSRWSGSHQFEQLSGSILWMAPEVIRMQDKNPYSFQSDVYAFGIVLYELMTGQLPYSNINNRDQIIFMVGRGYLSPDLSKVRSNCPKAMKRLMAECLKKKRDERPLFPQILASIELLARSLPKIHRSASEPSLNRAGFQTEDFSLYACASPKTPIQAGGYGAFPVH

[11] = target: Serine/threonine-protein kinase TBK1 (Homo sapiens) (UniProt Q9UHD2); assay: Inhibition of N-terminal His6-tagged recombinant full-length human TBK1 expressed in baculovirus infected Sf21 cells at 0.3 uM by filter binding assay relative to control; how it was run: as §1
[12] = target: Vascular endothelial growth factor receptor 1 (Homo sapiens) (UniProt P17948); assay: Inhibition of N-terminal GST-tagged recombinant human Flt1 (783 to end residues) expressed in baculovirus infected Sf21 cells at 0.3 uM by filter binding assay relative to control; how it was run: as §1
[13] = target: Cyclin-dependent kinase 16 (Homo sapiens, UniProt Q00536); assay: Inhibition of PCTAIRE1 (unknown origin)
Chain of Cyclin-dependent kinase 16 (Q00536 whole entry): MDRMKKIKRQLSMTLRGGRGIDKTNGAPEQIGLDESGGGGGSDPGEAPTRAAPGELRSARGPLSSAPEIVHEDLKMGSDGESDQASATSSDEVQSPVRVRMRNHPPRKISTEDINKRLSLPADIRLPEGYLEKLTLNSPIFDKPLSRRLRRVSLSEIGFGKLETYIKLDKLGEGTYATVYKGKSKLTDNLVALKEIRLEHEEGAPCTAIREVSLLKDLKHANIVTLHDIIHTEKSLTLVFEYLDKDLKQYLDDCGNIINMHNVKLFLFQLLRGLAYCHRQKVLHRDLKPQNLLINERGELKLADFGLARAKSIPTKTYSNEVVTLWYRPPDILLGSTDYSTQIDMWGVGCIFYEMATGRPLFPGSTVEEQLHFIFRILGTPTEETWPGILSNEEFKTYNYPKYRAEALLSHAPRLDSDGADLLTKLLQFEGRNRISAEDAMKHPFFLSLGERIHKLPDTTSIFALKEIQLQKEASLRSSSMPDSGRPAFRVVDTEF

[14] = In vivo inhibition of IGF1R in mouse NIH-3T3/LISN cells implanted in IGF1-stimulated nu/nu CD-1 mouse assessed as reduction in IGF1R phosphorylation at 30 mg/kg, po pretreated for 24 hrs followed by IGF1 stimulation and measured after 10 min […] relative to control; assay type: functional; conditions: 24.17 h, time 1450 min
How it was run: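 Time course: tumor-bearing female nu/nu CD-1 mice, three per group, given a single oral 30 mg/kg dose or vehicle. IGF-I given 10 min before blood and tumor collection at each time point. Tumor phospho-IGF-IR/total IGF-IR measured by capture-plate europium phosphotyrosine assay and expressed as % of ligand-stimulated control.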

[15] = test system: MCF7; assay: Induction of cell cycle arrest in human MCF7 cells assessed as cells accumulation at G2 phase at 1 umol/L incubated for 48 hrs by propidium iodide staining based flow cytometric analysis (reference value: 17%); assay type: functional; conditions: dose 1 µmol/L, at 1 µM; how it was run: as §2
[16] = target: Vascular endothelial growth factor receptor 3 (Homo sapiens, UniProt P35916); assay: Inhibition of N-terminal GST-tagged recombinant human Flt4 (800 to end residues) expressed in baculovirus infected Sf21 cells by filter binding assay
[17] = target: Macrophage colony-stimulating factor 1 receptor (Homo sapiens) (UniProt P07333); assay: Inhibition of N-terminal His6-tagged recombinant human Fms (538 to end residues) expressed in baculovirus infected Sf21 cells at 0.3 uM by filter binding assay relative to control
[18] = Toxicity in nu/nu CD-1 mouse xenografted with human BXPC-3 cells assessed as reduction in body weight at 30 mg/kg, po for 21 days relative to control; assay type: organism-based; conditions: in vivo, 504 h, time 21 day
[19] = target: Tyrosine-protein kinase Lyn (Homo sapiens) (UniProt P07948); assay: Inhibition of N-terminal His6-tagged recombinant full-length human Lyn expressed in Sf21 cells at 3 uM by filter binding assay relative to control; how it was run: as §1
Chain of Tyrosine-protein kinase Lyn (Homo sapiens) (P07948 2-512 limits assumed): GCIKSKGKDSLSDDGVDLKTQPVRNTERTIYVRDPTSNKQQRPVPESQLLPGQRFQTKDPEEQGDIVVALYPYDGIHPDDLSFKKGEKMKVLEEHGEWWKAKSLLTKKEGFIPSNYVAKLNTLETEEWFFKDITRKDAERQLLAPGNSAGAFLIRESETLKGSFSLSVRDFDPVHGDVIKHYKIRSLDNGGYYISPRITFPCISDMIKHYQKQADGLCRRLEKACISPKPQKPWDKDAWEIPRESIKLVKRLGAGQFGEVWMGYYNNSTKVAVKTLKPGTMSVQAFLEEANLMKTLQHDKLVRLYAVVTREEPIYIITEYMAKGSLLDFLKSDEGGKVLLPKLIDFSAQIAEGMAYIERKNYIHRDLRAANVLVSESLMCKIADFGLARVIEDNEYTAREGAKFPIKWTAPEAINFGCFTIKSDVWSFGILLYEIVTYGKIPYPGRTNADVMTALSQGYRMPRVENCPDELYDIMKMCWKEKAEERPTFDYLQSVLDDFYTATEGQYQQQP

[20] = Antiproliferative activity against human SUPM2 cells assessed as reduction in cell viability after 72 hrs by CellTiter-Glo assay; assay type: functional, cell-based; conditions: SUP-M2, 72 h
How it was run: (§3)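 Cells seeded in 96-well plates, left overnight at 37°C, then exposed to a range of test concentrations for 72 h. Viability read by CellTiter-Glo luminescence; IC50 from four-parameter curve fit. Lines kept at 37°C, 5% CO2, in recommended growth medium.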

[21] = test system: NCI-H929; assay: Induction of cell cycle arrest in human NCI-H929 cells assessed as effect on sub-2N-DNA content at 0.03 to 10 uM incubated for 24 to 48 hrs by propidium iodide staining based flow cytometric analysis; assay type: functional; conditions: dose 0.03-10 µM, time lower 24.0 hrs, time upper […]; how it was run: as §2
[22] = target: Death-associated protein kinase 3 (Homo sapiens) (UniProt O43293); assay: Inhibition of N-terminal GST tagged recombinant human ZIPK (1 to 290 residues) expressed in Escherichia coli at 3 uM by filter binding assay relative to control; how it was run: as §1
Chain of Death-associated protein kinase 3 (Homo sapiens) (O43293 whole entry, looked up, the tested form may be a part): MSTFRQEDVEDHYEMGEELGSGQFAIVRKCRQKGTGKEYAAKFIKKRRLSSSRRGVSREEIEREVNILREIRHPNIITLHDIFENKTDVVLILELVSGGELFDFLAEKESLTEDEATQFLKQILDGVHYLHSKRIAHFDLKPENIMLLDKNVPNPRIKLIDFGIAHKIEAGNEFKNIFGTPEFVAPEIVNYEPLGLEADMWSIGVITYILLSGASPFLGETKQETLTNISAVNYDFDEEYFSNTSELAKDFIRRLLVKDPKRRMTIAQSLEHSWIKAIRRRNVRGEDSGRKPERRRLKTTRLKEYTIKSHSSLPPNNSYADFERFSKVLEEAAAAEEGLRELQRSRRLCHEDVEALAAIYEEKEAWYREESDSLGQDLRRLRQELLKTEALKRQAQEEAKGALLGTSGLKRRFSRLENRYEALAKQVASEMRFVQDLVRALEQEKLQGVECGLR

[23] = test system: COLO 205; assay: Induction of cell cycle arrest in human COLO 205 cells assessed as cells accumulation at S phase at 1 umol/L incubated for 48 hrs by propidium iodide staining based flow cytometric analysis (reference value: 9%); assay type: functional; conditions: dose 1 µmol/L, at 1 µM; how it was run: as §2
[24] = test system: LNCaP; assay: Antiproliferative activity against human LNCaP cells assessed as reduction in cell viability after 72 hrs by CellTiter-Glo assay; assay type: functional, cell-based; how it was run: as §3
[25] = target: Ephrin type-A receptor 1 (Homo sapiens) (UniProt P21709); assay: Inhibition of N-terminal 6His-tagged recombinant human EphA1 (568 to end residues) expressed in baculovirus infected Sf21 cells at 3 uM by filter binding assay relative to control; how it was run: as §1
Chain of Ephrin type-A receptor 1 (Homo sapiens) (P21709 whole entry): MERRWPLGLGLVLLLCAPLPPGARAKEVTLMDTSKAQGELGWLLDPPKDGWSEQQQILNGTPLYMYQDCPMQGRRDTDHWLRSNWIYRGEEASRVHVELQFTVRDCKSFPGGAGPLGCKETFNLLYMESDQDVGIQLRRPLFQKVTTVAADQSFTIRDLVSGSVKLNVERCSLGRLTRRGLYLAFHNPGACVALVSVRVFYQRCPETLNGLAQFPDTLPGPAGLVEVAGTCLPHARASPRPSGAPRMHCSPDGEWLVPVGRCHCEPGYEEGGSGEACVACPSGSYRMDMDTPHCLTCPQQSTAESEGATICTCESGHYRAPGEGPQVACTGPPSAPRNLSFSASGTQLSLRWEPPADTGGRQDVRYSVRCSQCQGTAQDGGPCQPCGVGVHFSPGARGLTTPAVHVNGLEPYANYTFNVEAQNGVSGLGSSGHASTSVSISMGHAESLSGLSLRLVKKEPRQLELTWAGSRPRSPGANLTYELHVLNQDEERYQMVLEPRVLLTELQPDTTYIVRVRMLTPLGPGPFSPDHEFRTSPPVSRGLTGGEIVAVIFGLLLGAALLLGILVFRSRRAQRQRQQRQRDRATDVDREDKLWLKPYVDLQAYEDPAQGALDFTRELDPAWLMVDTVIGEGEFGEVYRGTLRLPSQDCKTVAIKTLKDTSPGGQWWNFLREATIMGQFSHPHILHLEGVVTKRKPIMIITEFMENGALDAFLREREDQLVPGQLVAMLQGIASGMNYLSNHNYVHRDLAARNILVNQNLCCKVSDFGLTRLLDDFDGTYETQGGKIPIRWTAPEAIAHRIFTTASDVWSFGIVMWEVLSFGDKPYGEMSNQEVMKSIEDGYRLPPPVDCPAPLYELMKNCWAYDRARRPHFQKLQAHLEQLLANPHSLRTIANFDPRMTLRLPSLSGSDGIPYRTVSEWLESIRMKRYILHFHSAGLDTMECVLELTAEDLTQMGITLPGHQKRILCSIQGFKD

CCc1cc(Nc2nccc(-c3c(-c4ccc(OC)c(C(=O)Nc5c(F)cccc5F)c4)nc4ccccn34)n2)c(OC)cc1N1CCC(N2CCN(S(C)(=O)=O)CC2)CC1
inhibition [1]: 1% | IC50 [2]: > 8 µM | inhibition [3]: 4% | IC50 [4]: > 10 µM | IC50 [5]: 0.058 µM | inhibition [6]: -8% | Activity [7]: Active | inhibition [8]: 1% | inhibition [9]: 0% | IC50 [10]: > 2 µM | inhibition [11]: 18% | inhibition [12]: 10% | IC50 [13]: > 10 µM | inhibition in vivo at 30 mg/kg [14]: 76% | Activity [15]: 11% | IC50 [16]: 0.159 µM | inhibition [17]: 10% | Activity [18]: Non-Toxic | inhibition [19]: 37% | IC50 [20]: > 30 µM | Activity [21]: inactive | inhibition [22]: 27% | Activity [23]: 6% | IC50 [24]: > 20 µM | inhibition [25]: 22%
